Legend:
SK-BR-3 = experiment: Cytotoxicity against human SKBR3 cells after 48 hrs by SRB assay; assay type: functional; conditions: SK-BR-3, 48 h; for CC50: read-out: LC50 (the source's name)
In short: (§1)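 Cells grown in RPMI 1640 with 10% FBS and penicillin/streptomycin at 37 °C and 5% CO₂, trypsinized, then seeded at 5 × 10³/well. After 18 h drug-free attachment, samples in DMSO/EtOH/PBS (0.5:0.5:99) were added for 48 h continuous exposure. Cells were fixed with cold TCA (1 h, 4 °C) and stained with SRB (10 min). Tris-solubilized stain read at 490 nm. Triplicate wells, mean ± SD; GI₅₀ derived.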

SK-MEL-28 = experiment: Cytotoxicity against human SK-MEL-28 cells after 48 hrs by SRB assay; assay type: functional, cell-based; conditions: Homo sapiens, SK-MEL-28, 48 h; for CC50: read-out: LC50 (the source's name); in short: as §1
[1] = Cytotoxicity against human HeLa-APL cells after 48 hrs by SRB assay; assay type: functional; in short: as §1
PANC-1 = experiment: Cytotoxicity against human PANC1 cells after 48 hrs by SRB assay; assay type: functional; conditions: PANC-1, 48 h; for CC50: read-out: LC50 (the source's name); in short: as §1
LoVo [2] = experiment: Cytotoxicity against human LoVo cells after 48 hrs by SRB assay; assay type: functional; conditions: for CC50: read-out: LC50 (the source's name)
LoVo [3] = experiment: Cytotoxicity against human doxorubicin resistant LoVo cells after 48 hrs by SRB assay; assay type: functional; conditions: for CC50: read-out: LC50 (the source's name); in short: as §1
DU-145 = experiment: Cytotoxicity against human DU145 cells after 48 hrs by SRB assay; assay type: functional, cell-based; conditions: Homo sapiens, DU-145, 48 h; for CC50: read-out: LC50 (the source's name); in short: as §1
K562 = experiment: Cytotoxicity against human K562 cells after 48 hrs by SRB assay; assay type: functional; conditions: K562, 48 h; for CC50: read-out: LC50 (the source's name); in short: as §1
LNCaP = experiment: Cytotoxicity against human LNcaP cells after 48 hrs by SRB assay; assay type: functional; conditions: for CC50: read-out: LC50 (the source's name); in short: as §1
HT-29 = experiment: Cytotoxicity against human HT29 cells after 48 hrs by SRB assay; assay type: functional, cell-based; conditions: Homo sapiens, HT-29, 48 h; for CC50: read-out: LC50 (the source's name); in short: as §1
[4] = Cytotoxicity against human IGROV-ET cells after 48 hrs by SRB assay; assay type: functional; conditions: for CC50: read-out: LC50 (the source's name); in short: as §1
A549 = experiment: Cytotoxicity against human A549 cells after 48 hrs by SRB assay; assay type: functional, cell-based; conditions: Homo sapiens, A549, 48 h; in short: as §1
[5] = Cytotoxicity against human IGROV cells after 48 hrs by SRB assay; assay type: functional; conditions: for CC50: read-out: LC50 (the source's name); in short: as §1
HeLa = experiment: Cytotoxicity against human HeLa cells after 48 hrs by SRB assay; assay type: functional; conditions: for CC50: read-out: LC50 (the source's name); in short: as §1

In the case of `C/C=C1\NC(=O)[C@H](Cc2ccccc2)NC(=O)[C@@H](C(C)C)NC(=O)[C@@H]([C@H](C)CC)NC(=O)[C@H](NC(=O)[C@H](NC(=O)[C@H](CCCN)NC(=O)[C@H]2CCCN2C(=O)[C@H](NC(=O)[C@@H](NC(=O)[C@@H](NC(=O)[C@H](NC(=O)CCCCCCCCCC)C(C)C)[C@@H](C)O)C(C)C)C(C)C)[C@H](C)CC)[C@H](C)OC(=O)[C@H](C(C)C)NC1=O`, the GI50 (SK-BR-3) is reported as 0.0699 µM, the GI50 (SK-BR-3; read-out: GI50) is reported as 0.0614 µM and the CC50 (SK-BR-3) is reported as 0.0736 µM. For the same compound, the GI50 (SK-MEL-28) was 0.251 µM, the GI50 (SK-MEL-28; read-out: GI50) was 0.193 µM and the CC50 (SK-MEL-28) was 0.561 µM. For the same compound, the GI50 [1] was 0.237 µM, the LC50 (concentration giving 50% net cell kill) [1] was 0.76 µM and the TGI [1] was 0.399 µM. The GI50 (PANC-1) was 1.63 µM, the TGI (PANC-1) was 1.54 µM and the CC50 (PANC-1) was 1.44 µM. The GI50 (LoVo [2]) was 0.287 µM, the TGI (LoVo [2]) was 0.319 µM and the CC50 (LoVo [2]) was 0.352 µM. For the same compound, the GI50 (LoVo [3]) was 0.0962 µM, the TGI (LoVo [3]) was 0.189 µM and the CC50 (LoVo [3]) was 0.265 µM. It also gave a GI50 (DU-145) of 0.188 µM, a GI50 (DU-145; read-out: GI50) of 0.183 µM and a CC50 (DU-145) of 0.26 µM. The CC50 (K562) was 1.17 µM, the GI50 (LNCaP) was 0.423 µM and the TGI (LNCaP) was 0.586 µM. The CC50 (LNCaP) was 0.72 µM, the GI50 (HT-29) was 0.371 µM and the TGI (HT-29) was 0.354 µM. The CC50 (HT-29) was 0.201 µM, the GI50 [4] was 0.218 µM and the GI50 ([4]; read-out: GI50) was 0.166 µM. The CC50 [4] was 0.318 µM, the GI50 (A549) was 0.186 µM and the LC50 (A549) was 0.456 µM. It also gave a GI50 (A549; read-out: GI50) of 0.16 µM, a GI50 [5] of 0.146 µM and a GI50 ([5]; read-out: GI50) of 0.218 µM. The CC50 [5] was 0.196 µM, the GI50 (HeLa) was 0.139 µM and the TGI (HeLa) was 0.129 µM. It also gave a CC50 (HeLa) of 0.12 µM.

`C/C=C1\NC(=O)[C@H](Cc2ccccc2)NC(=O)[C@@H](C(C)C)NC(=O)[C@@H]([C@H](C)CC)NC(=O)[C@H](NC(=O)[C@H](NC(=O)[C@H](CCCN)NC(=O)[C@H]2CCCN2C(=O)[C@H](NC(=O)[C@@H](NC(=O)[C@@H](NC(=O)[C@H](NC(=O)CC[C@@H](C)[C@H]2CC[C@H]3[C@@H]4CC[C@@H]5C[C@H](OC(=O)C(F)(F)F)CC[C@]5(C)[C@H]4CC[C@]23C)C(C)C)[C@@H](C)O)C(C)C)C(C)C)[C@H](C)CC)[C@H](C)OC(=O)[C@H](C(C)C)NC1=O` showed a TGI (SK-BR-3) of 0.166 µM, a GI50 (SK-BR-3; read-out: GI50) of 0.118 µM and a CC50 (SK-BR-3) of 0.233 µM. It also gave a GI50 (SK-MEL-28) of 0.19 µM, a GI50 (SK-MEL-28; read-out: GI50) of 0.209 µM and a CC50 (SK-MEL-28) of 0.172 µM. The GI50 [1] was 1.04 µM, the LC50 (concentration giving 50% net cell kill) [1] was 0.638 µM and the TGI [1] was 0.802 µM. For the same compound, the GI50 (PANC-1) was 1.64 µM, the TGI (PANC-1) was 1.44 µM and the CC50 (PANC-1) was 1.44 µM. For the same compound, the GI50 (LoVo [2]) was 0.34 µM, the TGI (LoVo [2]) was 0.374 µM and the CC50 (LoVo [2]) was 0.795 µM. For the same compound, the GI50 (LoVo [3]) was 0.227 µM, the TGI (LoVo [3]) was 0.22 µM and the CC50 (LoVo [3]) was 0.211 µM. For the same compound, the GI50 (DU-145) was 0.524 µM, the GI50 (DU-145; read-out: GI50) was 0.394 µM and the CC50 (DU-145) was 0.568 µM. For the same compound, the GI50 (K562) was 0.967 µM, the TGI (K562) was 0.795 µM and the CC50 (K562) was 1.17 µM. For the same compound, the GI50 (LNCaP) was 0.851 µM, the TGI (LNCaP) was 0.912 µM and the CC50 (LNCaP) was 0.98 µM. For the same compound, the GI50 (HT-29) was 0.387 µM, the TGI (HT-29) was 0.45 µM and the CC50 (HT-29) was 0.761 µM. For the same compound, the GI50 [4] was 0.406 µM, the GI50 ([4]; read-out: GI50) was 0.352 µM and the CC50 [4] was 0.468 µM. It also gave a GI50 (A549) of 0.949 µM, an LC50 (A549) of 0.851 µM and a GI50 (A549; read-out: GI50) of 1.06 µM. The GI50 [5] was 0.5 µM, the GI50 ([5]; read-out: GI50) was 0.375 µM and the CC50 [5] was 0.404 µM. It also gave a GI50 (HeLa) of 1.07 µM, a TGI (HeLa) of 0.978 µM and a CC50 (HeLa) of 0.886 µM.

Compound `C/C=C1\NC(=O)[C@H](Cc2ccccc2)NC(=O)[C@@H](C(C)C)NC(=O)[C@@H]([C@H](C)CC)NC(=O)[C@H](NC(=O)[C@H](NC(=O)[C@H](CCCN)NC(=O)[C@H]2CCCN2C(=O)[C@H](NC(=O)[C@@H](NC(=O)[C@@H](NC(=O)[C@H](NC(=O)CCCCCCCCCCCCCCC)C(C)C)[C@@H](C)O)C(C)C)C(C)C)[C@H](C)CC)[C@H](C)OC(=O)[C@H](C(C)C)NC1=O` has a GI50 (SK-BR-3) of 0.0398 µM, a GI50 (SK-BR-3; read-out: GI50) of 0.0439 µM and a CC50 (SK-BR-3) of 0.036 µM. It also gave a GI50 (SK-MEL-28) of 0.123 µM, a GI50 (SK-MEL-28; read-out: GI50) of 0.138 µM and a CC50 (SK-MEL-28) of 0.11 µM. For the same compound, the GI50 [1] was 0.326 µM, the LC50 (concentration giving 50% net cell kill) [1] was 0.513 µM and the TGI [1] was 0.479 µM. The GI50 (PANC-1) was 0.203 µM, the TGI (PANC-1) was 1.37 µM and the CC50 (PANC-1) was 1.3 µM. For the same compound, the GI50 (LoVo [2]) was 0.3 µM, the TGI (LoVo [2]) was 0.293 µM and the CC50 (LoVo [2]) was 0.286 µM. It also gave a GI50 (LoVo [3]) of 0.264 µM, a TGI (LoVo [3]) of 0.262 µM and a CC50 (LoVo [3]) of 0.258 µM. It also gave a GI50 (DU-145) of 0.126 µM, a GI50 (DU-145; read-out: GI50) of 0.145 µM and a CC50 (DU-145) of 0.111 µM. The GI50 (K562) was 0.124 µM, the TGI (K562) was 0.314 µM and the CC50 (K562) was 0.703 µM. For the same compound, the GI50 (LNCaP) was 0.129 µM, the TGI (LNCaP) was 0.118 µM and the CC50 (LNCaP) was 0.107 µM. For the same compound, the CC50 (HT-29) was 0.0727 µM, the GI50 [4] was 0.14 µM and the GI50 ([4]; read-out: GI50) was 0.345 µM. The CC50 [4] was 0.0791 µM, the GI50 (A549) was 0.126 µM and the LC50 (A549) was 0.117 µM. For the same compound, the GI50 (A549; read-out: GI50) was 1.37 µM, the GI50 [5] was 0.0926 µM and the GI50 ([5]; read-out: GI50) was 0.191 µM. For the same compound, the CC50 [5] was 0.0622 µM and the CC50 (HeLa) was 0.151 µM.
